Numbered stars: 1 amine (or outer) side, 2 acyl side, 3 side chain; on linkers, the order of the positions; unused ones are H or OH. Bridge positions count the residues as written; N and C are the ends. Square brackets hold non-standard residues; d marks the D form. Peptide text beside a SMILES is read from it. * marks the point of attachment. Orn(Me) = CN(CCC[C@H](N[*:1])C(=O)[*:2])[*:3]; X5 = CC(C)CCNCCC[C@H](N[*:1])C(=O)[*:2]; Orn(iPr) = CC(C)NCCC[C@H](N)C(=O)O; 2Thi = N[C@@H](Cc1cccs1)C(=O)O; 3Thi = N[C@@H](Cc1ccsc1)C(=O)O; Orn = NCCC[C@H](N)C(=O)O; Dab = NCC[C@H](N)C(=O)O; Ac4c = NC1(C(=O)O)CCC1; N(Me)OMe = CON(C)*
Assays:
[1] = molecular target: Vasopressin V1a receptor (Homo sapiens, UniProt P37288); assay: Agonist activity at recombinant human vasopressin V1a receptor expressed in HEK293 cells by luciferase reporter gene assay; format: functional, cell-based; conditions: read-out: EC50
[2] = molecular target: T1, Vasopressin V1b receptor (Homo sapiens, UniProt P47901); assay: Agonist activity at recombinant human vasopressin V1b receptor expressed in Flp-In-293 cells by luciferase reporter gene assay; format: functional, cell-based; conditions: read-out: EC50
T1 sequence (P47901 whole entry): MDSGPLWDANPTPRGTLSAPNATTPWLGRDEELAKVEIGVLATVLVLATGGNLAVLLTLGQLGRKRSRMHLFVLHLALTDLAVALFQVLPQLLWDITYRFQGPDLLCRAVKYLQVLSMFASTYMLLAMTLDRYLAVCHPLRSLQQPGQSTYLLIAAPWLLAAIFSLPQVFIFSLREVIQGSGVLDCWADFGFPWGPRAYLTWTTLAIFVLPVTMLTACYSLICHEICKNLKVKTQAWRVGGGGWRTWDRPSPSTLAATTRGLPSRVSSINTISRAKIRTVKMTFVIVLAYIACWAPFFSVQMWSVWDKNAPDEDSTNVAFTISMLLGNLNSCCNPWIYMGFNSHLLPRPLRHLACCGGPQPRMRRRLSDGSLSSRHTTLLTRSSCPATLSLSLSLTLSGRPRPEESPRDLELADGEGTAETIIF
Procedure, shortened: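 Reporter gene assays in HEK293 cells transiently cotransfected with V1a (human or rat) or human V2 receptor vector plus NFAT-luciferase (V1a) or CRE-luciferase (V2) reporter; V1b in Flp-In-293 stably expressing receptor, OT in CHO-K1 stably expressing receptor, both transiently transfected with NFAT-luciferase. Two days post-transfection, peptides added for 5 h at 37 °C, lysis with luciferin, luminescence read.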

[3] = molecular target: Vasopressin V1a receptor (Rattus norvegicus, UniProt P30560); assay: Agonist activity at recombinant rat vasopressin V1a receptor expressed in HEK293 cells by luciferase reporter gene assay; format: functional, cell-based
[4] = molecular target: T2, Vasopressin V2 receptor (Homo sapiens, UniProt P30518); assay: Agonist activity at recombinant human vasopressin V2 receptor expressed in HEK293 cells by luciferase reporter gene assay; format: functional, cell-based
[5] = molecular target: T2, Vasopressin V2 receptor; assay: Partial agonist activity at recombinant human vasopressin V2 receptor expressed in HEK293 cells by luciferase reporter gene assay; format: functional, cell-based
Procedure, shortened: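 Same luciferase reporter systems (OT in stable CHO-K1, V1b in stable Flp-In-293, each with transient NFAT-luciferase; V1a in HEK293 with NFAT-luciferase, V2 in HEK293 with CRE-luciferase). Peptides added for 5 h at 37 °C two days post-transfection, luminescence read. Partial agonism means efficacy <70%.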

[6] = species: Homo sapiens; assay: Selectivity ratio of EC50 for human vasopressin V1b receptor to EC50 for human vasopressin V1a receptor
[7] = molecular target: Vasopressin V1a/V2 (Homo sapiens) (UniProt P30518+P37288); assay: Selectivity ratio of EC50 for human vasopressin V2 receptor to EC50 for human vasopressin V1a receptor
[8] = molecular target: T3, Oxytocin receptor (Homo sapiens, UniProt P30559); assay: Agonist activity at human OT receptor expressed in CHO-K1 cells by luciferase reporter gene assay; format: functional, cell-based
T3 sequence (P30559 whole entry): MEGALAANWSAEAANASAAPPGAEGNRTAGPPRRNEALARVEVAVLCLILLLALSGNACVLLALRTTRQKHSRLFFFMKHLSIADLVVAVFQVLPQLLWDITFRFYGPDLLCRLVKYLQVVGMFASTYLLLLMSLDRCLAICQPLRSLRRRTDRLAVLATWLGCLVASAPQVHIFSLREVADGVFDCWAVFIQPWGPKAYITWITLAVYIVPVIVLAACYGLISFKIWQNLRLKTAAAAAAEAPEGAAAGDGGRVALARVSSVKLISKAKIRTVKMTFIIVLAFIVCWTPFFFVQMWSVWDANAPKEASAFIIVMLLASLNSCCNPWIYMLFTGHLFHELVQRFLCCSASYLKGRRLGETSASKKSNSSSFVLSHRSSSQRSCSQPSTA

[9] = species: Homo sapiens; assay: Selectivity ratio of EC50 for human oxytocin receptor to EC50 for human vasopressin V1a receptor

Sequence of Vasopressin V1a receptor (Rattus norvegicus, UniProt P30560) (P30560 whole entry): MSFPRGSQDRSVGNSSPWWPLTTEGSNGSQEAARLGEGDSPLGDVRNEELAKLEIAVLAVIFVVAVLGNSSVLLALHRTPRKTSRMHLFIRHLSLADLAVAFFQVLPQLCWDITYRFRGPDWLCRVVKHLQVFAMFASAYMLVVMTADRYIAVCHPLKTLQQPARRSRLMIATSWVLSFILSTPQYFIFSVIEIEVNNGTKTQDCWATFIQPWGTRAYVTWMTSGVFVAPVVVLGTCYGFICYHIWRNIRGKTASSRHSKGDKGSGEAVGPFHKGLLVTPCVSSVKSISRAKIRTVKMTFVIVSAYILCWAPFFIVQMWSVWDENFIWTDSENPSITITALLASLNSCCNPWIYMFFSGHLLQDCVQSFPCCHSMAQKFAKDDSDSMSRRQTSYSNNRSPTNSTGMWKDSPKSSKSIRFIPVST
Sequence of Vasopressin V1a/V2 (Homo sapiens) (P30518 whole entry, looked up): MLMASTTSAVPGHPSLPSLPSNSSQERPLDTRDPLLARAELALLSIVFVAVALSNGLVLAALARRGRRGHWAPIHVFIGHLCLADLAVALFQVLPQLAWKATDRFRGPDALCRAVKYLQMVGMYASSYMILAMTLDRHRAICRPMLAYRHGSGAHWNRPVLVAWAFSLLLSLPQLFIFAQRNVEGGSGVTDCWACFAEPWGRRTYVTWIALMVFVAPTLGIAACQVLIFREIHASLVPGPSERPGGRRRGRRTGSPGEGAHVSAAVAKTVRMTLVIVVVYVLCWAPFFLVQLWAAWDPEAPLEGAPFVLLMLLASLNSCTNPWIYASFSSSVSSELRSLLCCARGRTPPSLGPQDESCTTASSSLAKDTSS
Sequence of Vasopressin V1a/V2 (Homo sapiens) (P37288 whole entry, looked up): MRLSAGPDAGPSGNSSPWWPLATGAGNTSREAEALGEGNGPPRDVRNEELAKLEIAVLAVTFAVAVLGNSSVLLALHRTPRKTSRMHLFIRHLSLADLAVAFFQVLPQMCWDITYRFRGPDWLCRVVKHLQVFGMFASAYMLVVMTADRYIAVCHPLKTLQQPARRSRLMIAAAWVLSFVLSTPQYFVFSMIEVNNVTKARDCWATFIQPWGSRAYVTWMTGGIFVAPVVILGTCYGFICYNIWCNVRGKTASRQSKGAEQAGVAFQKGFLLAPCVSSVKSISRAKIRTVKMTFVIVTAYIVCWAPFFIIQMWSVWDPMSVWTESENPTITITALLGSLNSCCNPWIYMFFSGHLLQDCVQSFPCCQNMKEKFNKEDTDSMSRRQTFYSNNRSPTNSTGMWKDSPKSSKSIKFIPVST
T2 sequence (P30518 whole entry): as the sequence (P30518 whole entry, looked up) above
Sequence of Vasopressin V1a receptor (Homo sapiens, UniProt P37288) (P37288 whole entry): as the sequence (P37288 whole entry, looked up) above

Row | SMILES | EC50 [1] [nM] | EC50 [2] [nM] | EC50 ([3]; read-out: EC50) [nM] | EC50 ([3]; read-out: pEC50 (converted)) [nM] | EC50 ([4]; read-out: EC50) [nM] | Efficacy [5] [%] | Ratio EC50 [6] | Ratio EC50 [7] | EC50 ([8]; cho-k1, read-out: EC50) [nM] | EC50 ([8]; read-out: pEC50 (converted)) [nM] | Ratio EC50 [9] | EC50 ([4]; hek293, read-out: EC50) [nM] | EC50 ([4]; read-out: pEC50 (converted)) [nM] | EC50 ([8]; read-out: EC50) [nM]
1 | N=C(N)NCCC[C@H](NC(=O)[C@@H]1CCCN1C(=O)[C@@H]1CSSC[C@H](N)C(=O)N[C@@H](Cc2ccccc2)C(=O)N[C@@H](Cc2ccccc2)C(=O)N[C@@H](CCC(N)=O)C(=O)N[C@@H](CC(N)=O)C(=O)N1)C(=O)NCC(N)=O (H-CFFQNCPRG-NH2; disulfide 1-6) | 0.15 | 16 | 0.07 | 0.0794 | 1.4 | – | – | – | – | – | – | – | – | –
2 | CC[C@H](C)[C@@H]1NC(=O)[C@H](Cc2ccccc2)NC(=O)[C@@H](N)CSSC[C@@H](C(=O)N2CCC[C@H]2C(=O)N[C@@H](CCN)C(=O)NCC(N)=O)NC(=O)[C@H](CC(N)=O)NC(=O)[C@H](CC(=O)NC)NC1=O (H-CFID(NHMe)NCP[Dab]G-NH2; disulfide 1-6) | 3.9 | 8.7 | – | – | 5300 | < 70 | 2.2 | 1300 | > 10000 | > 10000 | > 2500 | – | – | –
3 | CCNC(=O)CC[C@@H]1NC(=O)[C@H]([C@@H](C)CC)NC(=O)[C@H](Cc2ccccc2)NC(=O)[C@@H](N)CSSC[C@@H](C(=O)N2CCC[C@H]2C(=O)N[C@@H](CCCN)C(=O)NCC(N)=O)NC(=O)[C@H](CC(N)=O)NC1=O (H-CFIE(NHEt)NCP[Orn]G-NH2; disulfide 1-6) | 39 | 97 | – | – | 2600 | < 70 | 2.4 | 66 | > 10000 | > 10000 | > 250 | – | – | –
4 | CC[C@H](C)[C@@H]1NC(=O)[C@H](Cc2ccsc2)NC(=O)[C@@H](N)CSSC[C@@H](C(=O)N2CCC[C@H]2C(=O)N[C@@H](CCCN)C(=O)NCC(N)=O)NC(=O)[C@H](CC(N)=O)NC(=O)[C@H](CC(N)=O)NC1=O (H-C[3Thi]INNCP[Orn]G-NH2; disulfide 1-6) | 7.3 | 350 | – | – | – | – | 47 | > 1300 | > 10000 | > 10000 | > 1300 | > 10000 | > 10000 | –
5 | CC[C@H](C)[C@@H]1NC(=O)C2(CCC2)NC(=O)[C@@H](N)CSSC[C@@H](C(=O)N2CCC[C@H]2C(=O)N[C@@H](CCN)C(=O)NCC(N)=O)NC(=O)[C@H](CC(N)=O)NC(=O)[C@H](CC(N)=O)NC1=O (H-C[Ac4c]INNCP[Dab]G-NH2; disulfide 1-6) | 12 | 120 | – | – | – | – | 10 | > 830 | > 10000 | > 10000 | > 830 | > 10000 | > 10000 | –
6 | CC[C@H](C)[C@@H]1NC(=O)[C@H](Cc2cccs2)NC(=O)[C@@H](N)CSSC[C@@H](C(=O)N2CCC[C@H]2C(=O)N[C@@H](CCN)C(=O)NCC(N)=O)NC(=O)[C@H](CC(N)=O)NC(=O)[C@H](CC(N)=O)NC1=O (H-C[2Thi]INNCP[Dab]G-NH2; disulfide 1-6) | 12 | 510 | – | – | – | – | 42 | > 830 | > 10000 | > 10000 | > 830 | > 10000 | > 10000 | –
7 | CC[C@H](C)[C@@H]1NC(=O)[C@H](Cc2cccs2)NC(=O)[C@@H](N)CSSC[C@@H](C(=O)N2CCC[C@H]2C(=O)N[C@@H](CCCNC(C)C)C(=O)NCC(N)=O)NC(=O)[C@H](CC(N)=O)NC(=O)[C@H](CC(N)=O)NC1=O (H-C[2Thi]INNCP[Orn(iPr)]G-NH2; disulfide 1-6) | 14 | 260 | – | – | – | – | 18 | > 710 | – | – | 61 | > 10000 | > 10000 | 860
8 | CC[C@H](C)[C@@H]1NC(=O)[C@H](Cc2ccccc2)NC(=O)[C@@H](N)CSSC[C@@H](C(=O)N2CCC[C@H]2C(=O)N[C@@H](CCCN)C(=O)NCC(N)=O)NC(=O)[C@H](CC(N)=O)NC(=O)[C@H](CCC(N)=O)NC1=O (H-CFIQNCP[Orn]G-NH2; disulfide 1-6) | – | 25 | 0.12 | – | 155 | – | – | – | > 10000 | > 10000 | – | – | – | –
9 | CC[C@H](C)[C@@H]1NC(=O)[C@H](Cc2ccccc2)NC(=O)[C@@H](N)CSSC[C@@H](C(=O)N2CCC[C@H]2C(=O)N[C@@H](CCCN)C(=O)NCC(N)=O)NC(=O)[C@H](CC(N)=O)NC(=O)[C@H](CCC(=O)N(C)OC)NC1=O (H-CFIE(N(Me)OMe)NCP[Orn]G-NH2; disulfide 1-6) | 69 | 540 | – | – | 1200 | – | 7.8 | 17 | > 10000 | > 10000 | > 140 | – | – | –
10 | CC[C@H](C)[C@@H]1NC(=O)[C@H](Cc2ccccc2)NC(=O)[C@@H](N)CSSC[C@@H](C(=O)N2CCC[C@H]2C(=O)N[C@@H](CCCNCCC(C)C)C(=O)NCC(N)=O)NC(=O)[C@H](CC(N)=O)NC(=O)[C@H](CCC(N)=O)NC1=O (H-CFIQNCP[X5]G-NH2; disulfide 1-6) | 0.82 | 100 | – | – | 190 | – | 120 | 230 | – | – | 53 | – | – | 44
11 | CC[C@H](C)[C@@H]1NC(=O)[C@H](Cc2ccccc2)NC(=O)[C@@H](N)CSSC[C@@H](C(=O)N2CCC[C@H]2C(=O)N[C@@H](CCCNC)C(=O)NCC(N)=O)NC(=O)[C@H](CC(N)=O)NC(=O)[C@H](CC(N)=O)NC1=O (H-CFINNCP[Orn(Me)]G-NH2; disulfide 1-6) | 2.4 | 65 | – | – | – | – | 27 | > 4100 | > 10000 | > 10000 | > 4100 | > 10000 | > 10000 | –
12 | NCCC[C@H](NC(=O)[C@@H]1CCCN1C(=O)[C@@H]1CSSC[C@H](N)C(=O)N[C@@H](Cc2ccccc2)C(=O)N[C@@H](Cc2ccccc2)C(=O)N[C@@H](CCC(N)=O)C(=O)N[C@@H](CC(N)=O)C(=O)N1)C(=O)NCC(N)=O (H-CFFQNCP[Orn]G-NH2; disulfide 1-6) | 0.14 | 15 | – | – | 9.2 | – | 100 | 65 | > 10000 | > 10000 | > 71000 | – | – | –

— ChEMBL document CHEMBL1817572, “New, potent, selective, and short-acting peptidic V1a receptor agonists” (J Med Chem, 2011)
